Test results published in ChEMBL document CHEMBL1240523, “Small-molecule inhibitors of NADPH oxidase 4” (J Med Chem, 2010).

How the values were obtained:
Type in all cases: cell-based
[1] = biological target: T1, NADPH oxidase 4 (Homo sapiens) (UniProt Q9NPH5); experiment: Inhibition of NOX4 expressed in HEK293 FS cells at 10 uM assessed as H2O2 production by H2O2/Tyr/LPO assay
T1 sequence (whole entry): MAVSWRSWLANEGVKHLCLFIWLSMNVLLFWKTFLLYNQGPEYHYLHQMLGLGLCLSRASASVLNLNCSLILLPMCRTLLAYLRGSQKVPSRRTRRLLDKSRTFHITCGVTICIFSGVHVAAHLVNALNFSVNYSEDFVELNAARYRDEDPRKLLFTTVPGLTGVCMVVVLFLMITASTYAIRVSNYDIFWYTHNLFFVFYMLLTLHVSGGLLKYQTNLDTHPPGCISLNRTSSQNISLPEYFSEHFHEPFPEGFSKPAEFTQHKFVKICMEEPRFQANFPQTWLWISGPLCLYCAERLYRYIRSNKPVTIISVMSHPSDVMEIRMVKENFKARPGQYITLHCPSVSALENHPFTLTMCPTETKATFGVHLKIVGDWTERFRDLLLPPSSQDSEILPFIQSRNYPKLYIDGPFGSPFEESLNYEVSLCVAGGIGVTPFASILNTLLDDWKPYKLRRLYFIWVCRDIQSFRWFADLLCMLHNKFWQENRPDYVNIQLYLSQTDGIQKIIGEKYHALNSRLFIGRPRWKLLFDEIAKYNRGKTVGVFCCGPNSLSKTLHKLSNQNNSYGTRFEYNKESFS
Method in brief: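 Primary screen at 10 μM in the H2O2/Tyr/LPO cellular assay. HEK 293 FS cells overexpress NOX4. The LPO enzyme forms fluorescent o,o'-dityrosine from L-tyrosine and H2O2, detected by spectrofluorometric plate reader. Inhibition expressed relative to DPI.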

[2] = biological target: T2, NADPH oxidase 4 (Homo sapiens, UniProt Q9NPH5); experiment: Inhibition of NOX4 expressed in HEK293 FS cells assessed as H2O2 production by H2O2/Tyr/LPO assay
T2 sequence (Q9NPH5 whole entry): T1 sequence (whole entry)
Method in brief: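 Cell-based H2O2/Tyr/LPO assay in free-style HEK 293 F cells transfected to overexpress constitutively H2O2-producing NOX4. NOX4-generated H2O2 drives LPO conversion of L-tyrosine to fluorescent o,o'-dityrosine, read on a spectrofluorometric plate reader. IC50 estimated from an eight-point curve, 1/2 dilution series from 10 to 0.078 μM.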

[3] = Cytotoxicity against human free style HEK293 cells after 72 hrs; details: FreeStyle HEK293 cells
Method in brief: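 Luminescent cell viability kit read-out; cells exposed to 10 μM compound for 72 h. Values expressed as percentage of live cells.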

[4] = biological target: T1, NADPH oxidase 4 (Homo sapiens); experiment: Inhibition of NOX4 expressed in HEK293 FS cells at 10 uM assessed as H2O2 production by H2O2/Tyr/LPO assay substituted with 3 uM H2O2; details: values are per cent of control
Method in brief: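 Redox-activity counter-screen: transfected cells replaced by 3 μM H2O2 in the H2O2/Tyr/LPO read-out (LPO plus L-tyrosine giving fluorescent dityrosine). Compounds at 10 μM final, to detect breakdown of H2O2 independent of NOX4.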

SMILES	inhibition [1] [%]	IC50 [2] [nM]	cytotoxicity at 72 h [3] [%]	% inhibition of H2O2 signal (cell-free redox counter-screen) [4] [%]
N#Cc1ccccc1Cn1c(=O)c2cc(O)c(O)cc2c2cc(O)c(O)cc21	97	590	108	4.8
O=C(O)c1cc(NCc2ccccc2O)ccc1O	89	960	102	5.35
O=C(NCCc1ccc(O)c(O)c1)C(=O)Nc1cccc([N+](=O)[O-])c1	104	1640	74.9	-3.5
COC(=O)c1cc(NCc2ccccc2O)ccc1O	91	1270	106	3.83
O=c1c2cc(O)c(O)cc2c2cc(O)c(O)cc2n1Cc1cc([N+](=O)[O-])ccc1O	104	170	90.6	-4.8
Nc1ccc(Nc2ncnc3c2sc2ccc(N)cc23)cc1	101	1070	60.5	-2.78
O=c1c(O)c(-c2ccc(O)cc2)oc2cc(O)cc(O)c12 [KAEMPFEROL]	105	1200	119	2.09
O=C1Nc2ccc([N+](=O)[O-])cc2/C1=C/c1ccc(O)c(O)c1	102	1130	123	0.39
O=C(N/N=C/c1ccc(O)c(O)c1)C(=O)N/N=C/c1ccc(O)c(O)c1	105	1160	99.5	7.6
C=CCN(CC=C)C(=S)/N=C1\C(=O)Nc2cc(C)c(O)c(C)c21	100			
O=c1cc(-c2ccc(O)c(O)c2)oc2cc(O)cc(O)c12 [LUTEOLIN]	106	850	110	
O=c1cc(-c2ccc(O)cc2)oc2cc(O)cc(O)c12 [APIGENIN]	105	1130	108	-1.2
O=c1c2cc(O)c(O)cc2c2cc(O)c(O)cc2n1Cc1cccc([N+](=O)[O-])c1	101	260	112	-4.9
COc1cc(CCNC(=O)C(=O)Nc2cccc(N)c2)ccc1O	104	1300	82.4	-3.3
O=c1c(O)c(-c2ccc(O)c(O)c2)oc2cc(O)cc(O)c12 [QUERCETIN]	94	680	102	
COc1cc(O)cc2oc(-c3ccc(O)c(O)c3)c(O)c(=O)c12	100	740	121	3.17
COc1cc(/C=C2\C(=O)Nc3ccc(NC(C)=O)cc32)ccc1O	104	1400	112	-5.16
O=C(N/N=C/c1cccc(O)c1O)C(=O)N/N=C/c1cccc(O)c1O	103	910	67.2	-4.58
COc1cc(O)c2c(=O)c(OC)c(-c3ccc(O)c(O)c3)oc2c1	88	1020		
Nc1cccc(Nc2ncnc3c2sc2ccc(N)cc23)c1	98	240	106	17.9
O=C(O)c1cc(NCc2cc(O)ccc2O)ccc1O [LAVENDUSTIN C]	82	1340	88.7	72.4
C=CCN(CC=C)C(=S)N=C1C(=O)Nc2cc(C)c(O)c(C)c21		1000	97.8	
O=c1c(O[C@H]2O[C@H](CO)[C@@H](O)[C@H](O)[C@H]2O)c(-c2ccc(O)c(O)c2)oc2cc(O)cc(O)c12 [MIQUELIANIN]	105			-1.86
O=c1c2cc(O)c(O)cc2c2cc(O)c(O)cc2n1Cc1ccc([N+](=O)[O-])cc1	93	1580	108	-6.11
CC(C)c1cc(/C=C2\C(=O)Nc3ccccc32)cc(C(C)C)c1O	102	630	18.7	-0.88
O=c1c2cc(O)c(O)cc2c2cc(O)c(O)cc2n1Cc1ccccc1S(=O)(=O)c1ccccc1	95	1580	113	-1.05
